Source: ChEMBL document CHEMBL3396987, “Discovery and structure-activity relationship studies of N6-benzoyladenine derivatives as novel BRD4 inhibitors” (Bioorg Med Chem, 2015)
Calls of active or inactive are those of the source. The calls are words filed in the database; no cut-off is given here.

Legend:
[1] = molecular target: T1, Bromodomain-containing protein 4 (Homo sapiens, UniProt O60885); assay: Inhibition of BRD4 bromodomain-1 (unknown origin) by europium based LANCE TR-FRET assay
[2] = molecular target: T1, Bromodomain-containing protein 4; conditions: at 100 µM
[3] = molecular target: T1, Bromodomain-containing protein 4; assay: Inhibition of BRD4 bromodomain-1 (unknown origin) at 300 uM by europium based LANCE TR-FRET assay
In short: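 Run with a commercial BRD4 bromodomain 1 TR-FRET assay kit, read out as europium-based LANCE time-resolved fluorescence resonance energy transfer.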

SMILES | IC50 [1] [µM] | inhibition [2] | inhibition [3] [%]
CN(C)c1ccccc1C(=O)Nc1ncnc2[nH]cnc12 | 5.6 | – | –
COc1cc(OC)c(C(=O)Nc2ncnc3[nH]cnc23)cc1OC | 0.427 | – | –
CSc1ccccc1C(=O)Nc1ncnc2[nH]cnc12 | 29.7 | – | –
COc1cccc(C(=O)Nc2ncnc3[nH]cnc23)c1 | 63 | – | –
COc1ccc(C(=O)Nc2ncnc3[nH]cnc23)cc1OC | 7.8 | – | –
O=C(Nc1ncnc2[nH]cnc12)c1cccc(Br)c1 | – | 44.5% | < 50
O=C(Nc1ncnc2[nH]cnc12)c1ccccc1Br | – | 39% | < 50
Cn1cnc2c(NC(=O)c3ccccc3)ncnc21 | – | 3.7% | < 50
O=C1CCC(N2C(=O)c3ccccc3C2=O)C(=O)N1 (stereo unspecified) | – | inactive | –
C/C(=C\CNc1ncnc2[nH]cnc12)CO | – | inactive | –
O=C(Nc1cccc2ncccc12)c1ccccc1 | – | 16.4% | < 50
COc1cccc(OC)c1C(=O)Nc1ncnc2[nH]cnc12 | – | 11.5% | < 50
COc1cc(OC)cc(C(=O)Nc2ncnc3[nH]cnc23)c1 | 17.9 | – | –
O=C(Nc1cccc2c1ncn2C(=O)c1ccccc1)c1ccccc1 | – | 7.2% | < 50
O=C(Nc1cccc2[nH]cnc12)c1ccccc1 | – | 4.8% | < 50
O=C(Nc1ncnc2[nH]cnc12)c1ccc(Br)cc1 | – | 36.7% | < 50
COc1ccc(OC)c(C(=O)Nc2ncnc3[nH]cnc23)c1 | 7.2 | – | –
O=C(Nc1ccncn1)c1ccccc1 | – | 5.8% | < 50
CCCOc1ccccc1C(=O)Nc1ncnc2[nH]cnc12 | 20 | – | –
COc1ccc(C(=O)Nc2ncnc3[nH]cnc23)c(OC)c1 | – | 40.8% | < 50
Cc1noc(C)c1N1C(=O)c2ccccc2C1=O | – | inactive | –
COc1cccc(C(=O)Nc2ncnc3[nH]cnc23)c1OC | 78.6 | – | –
COc1ccc(C(=O)Nc2ncnc3[nH]cnc23)cc1 | 34.5 | – | –
Cc1n[nH]c(C)c1CN1C(=O)c2ccccc2C1=O | – | inactive | –
COc1ccccc1C(=O)Nc1ncnc2[nH]cnc12 | 16 | – | –
O=C(c1ccccc1)N(C(=O)c1ccccc1)c1ccncn1 | – | 11% | < 50
Cc1ccccc1C(=O)Nc1ncnc2[nH]cnc12 | – | 40.4% | < 50
c1ccc(CNc2ncnc3[nH]cnc23)cc1 | – | inactive | –
O=C(Nc1ncnc2nc[nH]c12)c1ccccc1 | 34.2 | – | –
